According to the RNAGym collection of RNA variant scans (doi:10.1038/nmeth.2970):

B1: NELF-E aptamer (parent)
chain: CCCAACGACUGCCGAGCGAGAUUACGCUUGAGCGCCCCACUGAGGAUGCCCACGGGCGAUUGGGGCACGG

Variants of: B1
Assay: HiTS-RAP
Settings: with NELF-E (Drosophila)
In short: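 Aptamer DNA templates bearing a T7 promoter and a ter site were sequenced on an Illumina GAIIx flowcell. T7 RNA polymerase then transcribed them in situ, and GST-Tus halted transcription over 30 minutes at 37°C. After a 30-minute room-temperature equilibration with NELF-E-mOrange at 0.064 to 1000 nM in HEPES binding buffer, clusters were imaged, using only the first binding curve. Intensities normalised to sequencing intensity were averaged per sequence and fitted with weighted Hill fits to give Kd, retaining only fits whose variance stayed under 1,000,000.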

| Variant | Kd |
| --- | --- |
| G7U U28A | 5.51 nM |
| A8G G64A | 7.44 nM |
| A8U A19G | 6.26 nM |
| A8U A19U | 6.78 nM |
| A8G A15G | 6.29 nM |
| A8G A15U | 5.54 nM |
| G7U G56U | 7.83 nM |
| G7U G56A | 9.43 nM |
| C6U G54A | 14.5 nM |
| C6U C13G | 5.6 nM |
| C6U C13U | 5.09 nM |
| G7U U61A | 39.5 nM |
| G7U U61C | 79 nM |
| A8U A59G | 47.2 nM |
| G7A C13G | 6.51 nM |
| A8U G16U | 7.54 nM |
| A8U G16A | 6.74 nM |
| A8G G34A | 4.84 nM |
| A8U C35U | 12.5 nM |
| G7A U29G | 6.46 nM |
| G7U A46G | 56 nM |
| A8G A43G | 23.7 nM |
| A8G A43U | 63.6 nM |
| G7C A8G | 5.81 nM |

| Variant | Kd |
| --- | --- |
| G7A G63A | 14.4 nM |
| G7U G45A | 21.8 nM |
| A8U C12G | 6.15 nM |
| A8U C12U | 5.4 nM |
| A8U G20U | 6.62 nM |
| A8G A59U | 57.1 nM |
| A8G A59G | 89.2 nM |
| A8G C37U | 10.1 nM |
| A8G C17G | 5.53 nM |
| A8G C17U | 4.94 nM |
| G7U C57U | 6.23 nM |
| G7A U23G | 5.95 nM |
| G7A A8G | 6.39 nM |
| G7A A8C | 5.87 nM |
| G7A A8U | 8.46 nM |
| A8G A31G | 7.13 nM |
| A8G A31U | 5.68 nM |
| G7U C13U | 5.75 nM |
| G7U C13G | 5.83 nM |
| G7U C13A | 6.82 nM |
| C6U G7U | 6.71 nM |
| G7C G11U | 7.68 nM |
| A8U G26A | 4.2 nM |
| A8U G63A | 15.3 nM |

| Variant | Kd |
| --- | --- |
| A8U G63U | 11.1 nM |
| G7U U22C | 5.8 nM |
| G7U U22A | 6.43 nM |
| G7U U22G | 6.14 nM |
| A8U G18A | 5.68 nM |
| A8U G18U | 5.91 nM |
| A8G C57U | 6 nM |
| C6U U29G | 5.8 nM |
| C6U U29A | 5.66 nM |
| A8U C27U | 4.24 nM |
| G7A U41G | 6.05 nM |
| G7U G30A | 6.35 nM |
| G7U G30U | 7.92 nM |
| C6U G42A | 52.7 nM |
| C6U C12U | 6.16 nM |
| C6U C12G | 5.7 nM |
| A8U C17U | 5.13 nM |
| A8U C17G | 6.07 nM |
| A8C C9G | 7.53 nM |
| A8G A21U | 5.17 nM |
| A8G A21G | 6.28 nM |
| G7U A15G | 5.56 nM |
| G7U A15U | 6 nM |
| G7U C36U | 7.87 nM |

| Variant | Kd |
| --- | --- |
| A8G G14U | 7.09 nM |
| A8G G14A | 6.2 nM |
| A8U C38U | 8.93 nM |
| A8C | 6.72 nM |
| A8U | 5.54 nM |
| A8G | 5.44 nM |
| G7U G63A | 19.9 nM |
| G7U G63U | 15.8 nM |
| G7U C33U | 6.35 nM |
| G7U C33G | 5.51 nM |
| G7A U22G | 7 nM |
| G7U G26A | 5.82 nM |
| G7U G26U | 6.93 nM |
| A8G G11A | 6.3 nM |
| A8G G11U | 6.74 nM |
| A8U A15G | 5.78 nM |
| A8U A15U | 7.15 nM |
| C6U G11U | 6.12 nM |
| C6U G11A | 5.43 nM |
| A8G U10A | 5.37 nM |
| A8G U10G | 5.44 nM |
| A8G U10C | 5.52 nM |
| A8U C53U | 3.63 nM |
| G7A A19U | 8.57 nM |

| Variant | Kd |
| --- | --- |
| C6U G16U | 6.67 nM |
| G7U C53U | 4.6 nM |
| G7A C9G | 5.55 nM |
| A8U C50U | 10.4 nM |
| G7U A43G | 58 nM |
| G7U A43U | 84.5 nM |
| C6U G14U | 7.02 nM |
| C6U G14A | 7.01 nM |
| C6U G26A | 4.04 nM |
| G7U C51U | 7.54 nM |
| A8U A52U | 17.4 nM |
| A8U A52G | 5.67 nM |
| G7U C9G | 6.28 nM |
| G7U C9U | 6.52 nM |
| C6U U23G | 6.14 nM |
| A8G G26A | 4.49 nM |
| G7U U23C | 4.06 nM |
| G7U U23G | 6.08 nM |
| G7U C40U | 80.4 nM |
| A8U C40G | 8.55 nM |
| A8G C25U | 5.14 nM |
| G7U C50U | 9.77 nM |
| A8G U29G | 5.77 nM |
| A8G U29A | 7.95 nM |

| Variant | Kd |
| --- | --- |
| A8G U29C | 5.69 nM |
| A8G G58U | 20.1 nM |
| G7U C12U | 5.94 nM |
| G7U C12G | 6.89 nM |
| A8U A21U | 7.37 nM |
| A8U A21G | 6.05 nM |
| G7U G42A | 59 nM |
| G7U G42U | 17.4 nM |
| A8G C9G | 5.53 nM |
| A8G C9U | 5.53 nM |
| A8G C9A | 7.04 nM |
| G7C U10G | 6.28 nM |
| A8G G48A | 11.7 nM |
| A8C U22G | 7.46 nM |
| G7A G14U | 6.75 nM |
| A8C U10G | 6.49 nM |
| A8U G11A | 6.46 nM |
| A8U G11U | 6.61 nM |
| G7U G62A | 25.2 nM |
| G7U G62U | 7.8 nM |
| A8G U41G | 6.37 nM |
| G7U U47A | 12.9 nM |
| G7U U47G | 7.97 nM |
| A8U G54A | 11.3 nM |

| Variant | Kd |
| --- | --- |
| C6U U61A | 38.1 nM |
| A8G C13A | 6.62 nM |
| A8G C13U | 4.41 nM |
| A8G C13G | 5.95 nM |
| G7U A21U | 5.79 nM |
| G7U A21G | 6.51 nM |
| G7U A59G | 67.6 nM |
| G7U A59U | 18.3 nM |
| C6U U10G | 5.57 nM |
| G7U G55U | 6.97 nM |
| G7U G55A | 7.6 nM |
| A8G A39G | 12.8 nM |
| A8G A39U | 21.7 nM |
| A8C C13G | 6.73 nM |
| A8U C25G | 6.83 nM |
| A8U C25U | 6.08 nM |
| A8G C12G | 5.74 nM |
| A8G C12U | 5.09 nM |
| A8C U23G | 7.61 nM |
| A8U C33U | 6.3 nM |
| G7U C37A | 20.8 nM |
| G7U C37U | 10.5 nM |
| G7U C37G | 11.1 nM |
